pIC50: −log10 of the molar value.
How the values were obtained:
Type in all cases: functional
[1] = Concentration of compound provoking 50% inhibition on growth of Leishmania donovani promastigotes; conditions: read-out: I50
Outline: (§1)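 L. donovani LRC L-52 promastigotes were grown at 26 °C in 45% DMEM plus 45% RPMI 1640 (25 mM HEPES, pH 7.4) with 10% heat-inactivated FCS and antibiotics. Compound was added one day after seeding. Cells were counted by hemacytometer 3 days later, in duplicate flasks at two dilutions each, against untreated cultures. IC50 is the mean of five independent experiments.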

Leishmania donovani [2] = test: Percent inhibition on the biosynthesis of DNA of promastigotes of Leishmania donovani at 37 uM concentration
Outline: (§2)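 Promastigotes (5 x 10^6 cells/mL) were incubated with or without compound for 4 h, then pulsed for 1 h with a labelled precursor: [methyl-3H]thymidine 2.5 µCi/mL for DNA, [5-3H]uridine 2.5 µCi/mL for RNA, or [4,5-3H]leucine 5 µCi/mL for protein. Cells were washed in cold PBS and fractionated with TCA (cold-soluble pool, hot-soluble nucleic acid, insoluble protein). Protein was measured by Lowry.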

Leishmania donovani [3] = test: Percent inhibition on the biosynthesis of RNA of promastigotes of Leishmania donovani at 3.7 uM concentration; outline: as §2
Leishmania donovani [4] = test: Percent inhibition on the biosynthesis of RNA of promastigotes of Leishmania donovani at 37 uM concentration; outline: as §2
Leishmania donovani [5] = test: Percent inhibition on the biosynthesis of proteins of promastigotes of Leishmania donovani at 3.7 uM concentration; outline: as §2
Leishmania donovani [6] = test: Percent inhibition on the biosynthesis of proteins of promastigotes of Leishmania donovani at 37 uM concentration; outline: as §2
Leishmania donovani [7] = test: Percent inhibition on the growth of the promastigotes of Leishmania donovani at 3.7 uM concentration
Leishmania donovani [8] = test: Percent inhibition on the biosynthesis of DNA of promastigotes of Leishmania donovani at 3.7 uM concentration; outline: as §2
Leishmania donovani [9] = test: Concentration of compound provoking >99% irreversible after removal of drugs from culture medium inhibition on growth of Leishmania donovani promastigotes
Outline: (§3)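 Strain LRC L-52 promastigotes were exposed to compound for 3 days at 26 °C in DMEM/RPMI 1640 (HEPES, pH 7.4) with 10% heat-inactivated FCS. Cells were then centrifuged, washed free of drug and resuspended in fresh medium. They were counted by hemacytometer after 3 more days. The value is the concentration giving >99% irreversible growth inhibition.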

Leishmania donovani [10] = test: Percent inhibition on the growth of the promastigotes of Leishmania donovani at 37 uM concentration
Leishmania donovani [11] = test: Percent inhibition on the biosynthesis of DNA of promastigotes of Leishmania donovani at 53 uM concentration; outline: as §2
Leishmania donovani [12] = test: Percent inhibition on the biosynthesis of RNA of promastigotes of Leishmania donovani at 26.6 uM concentration; outline: as §2
Leishmania donovani [13] = test: Percent inhibition on the biosynthesis of RNA of promastigotes of Leishmania donovani at 53 uM concentration; outline: as §2
Leishmania donovani [14] = test: Percent inhibition on the biosynthesis of proteins of promastigotes of Leishmania donovani at 26.6 uM concentration; outline: as §2
Leishmania donovani [15] = test: Percent inhibition on the growth of the promastigotes of Leishmania donovani at 26.6 uM concentration
Leishmania donovani [16] = test: Percent inhibition on the growth of the promastigotes of Leishmania donovani at 53 uM concentration
Leishmania donovani [17] = test: Concentration of compound provoking >99% irreversible after removal of drugs from culture medium inhibition on growth of Leishmania donovani promastigotes multiplication; outline: as §3
Leishmania donovani [18] = test: Percent inhibition on the biosynthesis of DNA of promastigotes of Leishmania donovani at 26.6 uM concentration; outline: as §2
[19] = Concentration of compound provoking 50% inhibition on growth of Leishmania donovani promastigotes multiplication; conditions: read-out: I50; outline: as §1
Leishmania donovani [20] = test: Percent inhibition on the biosynthesis of proteins of promastigotes of Leishmania donovani at 53 uM concentration; outline: as §2
Leishmania donovani [21] = test: Percent inhibition on the biosynthesis of DNA of promastigotes of Leishmania donovani at 5.25 uM concentration; outline: as §2
Leishmania donovani [22] = test: Percent inhibition on the biosynthesis of RNA of promastigotes of Leishmania donovani at 17.5 uM concentration; outline: as §2
Leishmania donovani [23] = test: Percent inhibition on the biosynthesis of RNA of promastigotes of Leishmania donovani at 3.5 uM concentration; outline: as §2
Leishmania donovani [24] = test: Percent inhibition on the biosynthesis of RNA of promastigotes of Leishmania donovani at 5.25 uM concentration; outline: as §2
Leishmania donovani [25] = test: Percent inhibition on the biosynthesis of proteins of promastigotes of Leishmania donovani at 17.5 uM concentration; outline: as §2
Leishmania donovani [26] = test: Percent inhibition on the biosynthesis of proteins of promastigotes of Leishmania donovani at 3.5 uM concentration; outline: as §2
Leishmania donovani [27] = test: Percent inhibition on the biosynthesis of proteins of promastigotes of Leishmania donovani at 5.25 uM concentration; outline: as §2
Leishmania donovani [28] = test: Percent inhibition on the growth of the promastigotes of Leishmania donovani at 17.5 uM concentration
Leishmania donovani [29] = test: Percent inhibition on the growth of the promastigotes of Leishmania donovani at 3.5 uM concentration
Leishmania donovani [30] = test: Percent inhibition on the biosynthesis of DNA of promastigotes of Leishmania donovani at 3.5 uM concentration; outline: as §2
Leishmania donovani [31] = test: Percent inhibition on the biosynthesis of DNA of promastigotes of Leishmania donovani at 17.5 uM concentration; outline: as §2

Question: With `COC(=O)c1cc2c(cn1)[nH]c1ccccc12` [BETA-CCM] as the compound, how does the pIC50 [1] read?
Answer: The pIC50 was under 4.30.

Question: What does the source list for `N/C(S)=N/N=C/c1cc2c3ccccc3nc-2c[nH]1`?
Answer: inhibition (Leishmania donovani [2]): 99.7%; inhibition (Leishmania donovani [3]): 34%; inhibition (Leishmania donovani [4]): 96%; inhibition (Leishmania donovani [5]): 7%; inhibition (Leishmania donovani [6]): 81%; inhibition (Leishmania donovani [7]): 37%; inhibition (Leishmania donovani [8]): 89%; pIC50 [1]: 5.30; concentration for >99% irreversible growth inhibition (Leishmania donovani [9]): 40 µM; inhibition (Leishmania donovani [10]): 90%

Question: Which inhibition (Leishmania donovani [11]) does the source give for `N/C(S)=N/N=C/c1ccccn1` here?
Answer: The inhibition was 95%.

Question: What about the inhibition (Leishmania donovani [12]) of the same compound?
Answer: The inhibition was 50%.

Question: And the inhibition (Leishmania donovani [13])?
Answer: The inhibition was 53%.

Question: And the inhibition (Leishmania donovani [14])?
Answer: Its inhibition is 20%.

Question: What about the inhibition (Leishmania donovani [15]) of the same compound?
Answer: The inhibition was 56%.

Question: And the inhibition (Leishmania donovani [16])?
Answer: Its inhibition is 78%.

Question: And the Imax (Leishmania donovani [17])?
Answer: The Imax was 67 µM.

Question: And the inhibition (Leishmania donovani [18])?
Answer: The inhibition was 90%.

Question: What about the pIC50 [19] of the same compound?
Answer: Its pIC50 is 4.54.

Question: And the inhibition (Leishmania donovani [20])?
Answer: Its inhibition is 17%.

Question: What does the source list for `C/C(=N\N=C(\N)S)c1cc2c3ccccc3nc-2c[nH]1`?
Answer: inhibition (Leishmania donovani [21]): 0.5%; inhibition (Leishmania donovani [22]): 98.7%; inhibition (Leishmania donovani [23]): 36%; inhibition (Leishmania donovani [24]): 52%; inhibition (Leishmania donovani [25]): 95%; inhibition (Leishmania donovani [26]): 25%; inhibition (Leishmania donovani [27]): 36%; inhibition (Leishmania donovani [28]): 100%; inhibition (Leishmania donovani [29]): 68%; inhibition (Leishmania donovani [30]): 0%; pIC50 [1]: 5.60; concentration for >99% irreversible growth inhibition (Leishmania donovani [9]): 17.5 µM; inhibition (Leishmania donovani [31]): 99.6%

Question: What does the source list for `CCOC(=O)c1cc2cc(/C=N/N=C(/N)S)[nH]cc-2n1`?
Answer: pIC50 [1]: < 4.30; concentration for >99% irreversible growth inhibition (Leishmania donovani [9]): > 75 µM

Question: With `N=C(N)c1ccc(OCCCCCOc2ccc(C(=N)N)cc2)cc1` [PENTAMIDINE] as the compound, how does the pIC50 [1] read?
Answer: Its pIC50 is 6.25.

Question: And the concentration for >99% irreversible growth inhibition (Leishmania donovani [9])?
Answer: The concentration for >99% irreversible growth inhibition was 1.1 µM.
